Screens as filed in PubChem.
Hits are enriched below; roughly 2.8% of the tested compounds scored in any of these assays.
NPY1 pot ag – NPY-Y1 receptor potentiators or agonists, primary screen, cell-based; Neuropeptide Y receptor type 1 (Homo sapiens), P25929; NPY-Y1 expressing cells, potentiator/agonist activation; activation, % at 3.6 µM; AID 1304, 2008; hit rate 0.37% among 220,000; in the data active = activation above about 33%, passing the limit was not always enough;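 also: cells stimulated with NPY at EC10 then isoproterenol at EC100; 0% = low agonist plus stimulus and 100% = saturating agonist plus stimulus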
EP2 modulator – EP2 receptor modulators, cAMP readout, primary screen, cell-based, HTRF cAMP, PGE2 stimulation; hit rate 0.83% among 260,000; induction, % at 25 µM; Prostaglandin E2 receptor EP2 subtype (Homo sapiens), P43116; EP2-expressing cells, cAMP HTRF FRET, PGE2 co-stimulation;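 active = compounds whose cAMP rise, as percent of the full-agonist control response, exceeds 60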;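 also: rat C6 glioma line stably carrying human EP2 under a CMV promoter; the protocol text gives 20 µM as final concentration; 100% = response of wells given 1 µM PGE2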
PGE2 EP2 inh – human EP2 receptor antagonists, primary screen, TR-FRET cAMP, C6 glioma cells. inhibition, % at 25 µM. C6 glioma cells expressing human EP2; cells stimulated with saturating PGE2. hit rate 0.52% among 260,000. AID 1422, 2008. Prostaglandin E2 receptor EP2 subtype (Homo sapiens), P43116;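 active = percent inhibition above 40 after rounding to a whole number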;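 also: rat C6 glioma host cells with rolipram phosphodiesterase inhibitor present; the protocol text gives 20 µM as final concentration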
NPY2 pot ag – NPY-Y2 potentiators or agonists, primary screen, cell-based; Neuropeptide Y receptor type 2 (Homo sapiens), P49146; activation, % at 3.6 µM; hit rate 0.45% among 220,000; cells expressing NPY-Y2, potentiator/agonist read-out; in the data active = activation above about 27%;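 also: cells stimulated with NPY near EC25 plus isoproterenol at EC100; 0% = vehicle plus submaximal agonist and 100% = vehicle plus saturating agonist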
Target sequence (P49146 whole entry, looked up): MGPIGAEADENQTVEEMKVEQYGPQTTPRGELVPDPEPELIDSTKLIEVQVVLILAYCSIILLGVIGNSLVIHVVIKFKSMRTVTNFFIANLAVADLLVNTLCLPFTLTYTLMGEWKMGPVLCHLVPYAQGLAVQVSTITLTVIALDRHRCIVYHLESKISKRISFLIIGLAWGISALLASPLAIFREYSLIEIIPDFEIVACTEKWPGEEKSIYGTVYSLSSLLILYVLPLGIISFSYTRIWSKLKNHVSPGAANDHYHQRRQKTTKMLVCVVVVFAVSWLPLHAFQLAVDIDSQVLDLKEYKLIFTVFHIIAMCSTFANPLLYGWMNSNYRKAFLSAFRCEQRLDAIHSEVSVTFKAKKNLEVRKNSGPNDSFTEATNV
NPY Y1 blocker – NPY-Y1 receptor antagonists, primary screen, cell-based; Neuropeptide Y receptor type 1 (Homo sapiens), P25929; hit rate 1% among 200,000; inhibition, % at 3.6 µM; HEK293-CNG Y1 cells, membrane potential fluorescence; NPY at EC95, then isoproterenol;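 active = inhibition above the campaign mean inhibition of all tested compounds plus 3 SD, cut at about 20% in these data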;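 also: 0% = DMSO wells given NPY plus isoproterenol and 100% = isoproterenol alone without NPY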
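Material: HEK293 Y1/CNG channel cell line | Also added: NPY (25 nM), isoproterenol (1 µM), Ro 20-1724 (25 µM) | Compound: One concentration, 3.6 µM, in 0.4% DMSO | Schedule: 3 h dye uptake, 1 h room-temperature compound, 45 min post-isoproterenol | Signal: Membrane-potential fluorescent dye readout | Read-out: % inhibition of NPY effect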
NPY-Y2 antag – NPY-Y2 receptor antagonists, primary screen, cell-based. NPY-Y2 expressing cells, antagonist mode. inhibition, % at 2.7 µM. hit rate 0.99% among 140,000. AID 793, 2007; in the data active = inhibition above about 17%;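 also: 0% = vehicle with agonist challenge and 100% = reference antagonist with challenge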
The depositor's hits bear a star; / = no result given.

SMILES	NPY1 pot ag	EP2 modulator	PGE2 EP2 inh	NPY2 pot ag	NPY Y1 blocker	NPY-Y2 antag
Cc1cccc(NC2=C/C(=N/S(=O)(=O)c3cccs3)c3ccccc3C2=O)c1	-30	-67	28	-13	-3	-9
COc1ccccc1NC(=O)Nc1nn(C)c2cccc(OC)c12	-5	75*	12	-10	/	/
CN(C)c1cc[n+](/C(C(=S)Nc2ccc(SC(F)F)cc2)=C(/[O-])c2ccccc2)cc1	9	-4	4	7	0	/
CC1(C)CCC2=C(O1)c1ccccc1C(=O)C2=O	/	-31	41*	/	/	/
O=C(c1ccccc1F)N1CCCc2cc(C(O)CN3CCOCC3)ccc21 (centres undefined)	/	-20	8	/	/	/
Cc1c(Cl)cccc1NC(=S)N1CCN(Cc2ccc3c(c2)OCO3)CC1	53*	-2	9	33*	15	2
Cc1ccccc1NC1C=CS(=O)(=O)C1 (centres undefined)	22	7	12	107*	1	0
Cc1ccc2c(c1)c1nnc(SCC(=O)Nc3ccccc3N3CCCCC3)nc1n2CC(=O)O	/	6	7	/	/	/
Cc1noc(C)c1C(=O)OCC(=O)Nc1cc(Cl)ccc1Oc1ccccc1	-20	26	12	-16	23*	22*
CCn1nc(C)c(Br)c1C(=O)Sc1ccccc1Cl	1	68*	10	-24	/	/
CCC(C)(C)n1nnnc1C(c1cccc(OC)c1OC)N1CCC(C(N)=O)CC1 (centres undefined)	/	-6	16	/	/	/
COCCNC(=S)N(Cc1ccc(OC)cc1)Cc1cc2cc(C)cc(C)c2[nH]c1=O	/	-4	8	/	/	/
O=C(Cn1ncc2cccn2c1=O)N1CCN(c2ccccc2F)CC1	/	-30	2	/	/	/
COC(=O)c1c(C)[nH]c(C)c1-c1ccccc1	6	-13	11	2	-2	4
COC(=O)c1cc2ccsc2n1Cc1nc(-c2cccc(Cl)c2)oc1C	0	61*	11	-3	12	3
Cn1ccnc1C1CCCCN1Cc1nc(Cc2cccc(C(F)(F)F)c2)no1 (centres undefined)	-8	-35	0	-9	8	/
CCn1c(=N)n(CC(O)COc2cccc(C)c2)c2ccccc21 (centres undefined)	-43	1	8	-10	20*	21*
COc1ccccc1NC(=O)c1ccc(NC(=O)CN(C)Cc2ccccc2F)cc1	-18	-54	1	-29	12	/
COc1ccc2c(c1)CCc1c(-c3noc4c3CCc3cc(OC)ccc3-4)noc1-2	/	-6	45*	/	/	/
COC(=O)c1cc2occc2n1Cc1c(F)cccc1Cl	-23	64*	15	-5	10	11
CCOC(=O)CSc1nc2ccc(N)cc2s1	56*	12	14	34*	-8	2
CCc1ccccc1NC(=O)Cn1nnc(-c2ccc(OC)c(OC)c2)n1	/	-9	6	/	/	/
CCN1C/C(=C/c2cccc([N+](=O)[O-])c2)C(=O)/C(=C/c2cccc([N+](=O)[O-])c2)C1	-12	-56	46*	8	3	1
COC(=O)c1cn(C(=O)/C=C/c2ccc(OC)c(OC)c2)c2ccccc12	-9	-43	43*	-20	5	/
Cc1ccc(SCN2CCCCC2)cc1 (tested in a mixture with another compound)	/	26	52*	/	/	/
SMILES	NPY1 pot ag	EP2 modulator	PGE2 EP2 inh	NPY2 pot ag	NPY Y1 blocker	NPY-Y2 antag
COc1ccc(C(=O)Nc2ccc(N3CCN(C(=O)c4ccco4)CC3)cc2)cc1Cl	/	41	10	/	/	/
COc1cccc(C2CN(c3ccc(F)cc3F)N=C2c2cccs2)c1OC (centres undefined)	-49	42	/	-12	15	7
O=Cc1ccc(OCc2cccc(C(F)(F)F)c2)cc1O	8	63*	6	17	0	/
CC1=NN(C(C#N)c2ccccc2)C(C)(C)C1 (centres undefined)	10	-14	9	6	3	/
Cc1cc[nH]c(=O)c1NCc1cc2c(C)nn(-c3ccccc3)c2[nH]c1=O	/	-71	46*	/	/	/
COc1cc2cnncc2cc1OC	-10	17	5	-4	4	-1
CC(=O)C1=C(C)NC(SCC(=O)c2ccc(-c3ccccc3)cc2)=C(C#N)C1c1cccnc1 (centres undefined)	-43	-22	49*	-7	11	0
OCc1ccncc1.OCc1ccncc1.[Cl][Pt]([Cl])([Cl])[Cl]	/	-14	69*	/	/	/
CC(C)C(=O)Nc1cc(C(F)(F)F)ccc1N1CCOCC1	10	1	12	4	2	0
COCCNC(=O)c1c(NC(=O)COc2cccc(C)c2C)sc2c1CCCC2	/	13	7	/	/	/
Cc1ccc2[nH]c(=O)c(CN(Cc3ccco3)S(=O)(=O)c3ccccc3Br)cc2c1	/	6	13	/	/	/
CCOC(=O)c1c(NC(=O)C2COc3ccccc3O2)sc2c1CC(C)(C)NC2(C)C (centres undefined)	-127	8	4	-41	45*	21*
COc1ccc(-n2c(=O)c3c(C)c(C)sc3n(Cc3cccc(F)c3)c2=O)c(OC)c1	8	61*	5	3	4	/
Cc1cccc(CN2CCc3c(nc(N4CCCCC4C)[nH]c3=O)C2)n1 (centres undefined)	/	-22	/	/	/	/
Cc1ccc(NC(=O)NC(=O)CN2C(=O)NC3(CCCCCCC3)C2=O)c(C)c1	40*	13	10	-6	8	5
CC(C)(C)c1nc(SCC(=O)c2ccc(F)cc2)c2ccccc2n1	/	69*	7	/	/	/
CCOC(=O)c1c(N)nn(C(=O)CC)c1-c1ccccc1	-13	20	6	14	3	3
Nc1cc2c(nc3c4ccccc4c(N)cc3[n+]2-c2cccc3ccccc23)c2ccccc12 (tested in a mixture with another compound)	/	-9	54*	/	/	/
O=C(O)c1ccc(-c2ccco2)n1Cc1ccccc1	-12	6	18	0	16	12
Nc1ccc2nc(-c3ccccc3)[nH]c2c1	9	-38	15	-10	5	1
c1ccc(SC(Sc2ccccc2)c2ccc3c(c2)OCO3)cc1	/	27	41*	/	/	/
COC(=O)COc1ccc(/C=N/NC(=O)c2ccc(N(Cc3ccccc3)S(C)(=O)=O)cc2)cc1	61*	-77	14	31*	2	0
Cc1ccccc1OCC(O)Cn1c(SC(C)C(=O)O)nc2c1c(=O)[nH]c(=O)n2C (centres undefined)	/	-2	10	/	/	/
